# Experimental data as given in PubChem BioAssay AID463104 (Sanford-Burnham Center for Chemical Genomics, 2010).
# About 1,100 (0.33%) of roughly 330,000 compounds were called active. Shown is part of a subset that was picked to be rich in actives. Unmarked numbers belong to inactive results.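 How the source made its calls: active means versus positive control, 20 µM dose yields 30% or more activation; inactive means the rest.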
# Experiment: IRE1-XBP1 pathway stimulators – cell-based, CHO-XBP1 luciferase reporter, luminescence, uHTS, primary screen (AID 463104);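 further: 100% = tunicamycin at 10 µg/mL and 0% = DMSO only wells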
# Conditions: IRE1-XBP1 UPR activation, at 20 µM, active compounds read high, percent of tunicamycin response, DMSO as zero
# How it was run: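 Assay system: IRE1-XBP1 luciferase reporter CHO line. Input: 1000 cells/well. Buffer or medium: F12 with 10% serum. Doses: 20 µM, 1% DMSO. Times: overnight seeding at 37 °C, 6 h compound treatment at 37 °C. Technique: Steady-Glo luciferase glow luminescence, 10 min after reagent addition.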
row,Compound,activation
1,Cc1cccc(NC(=O)CN2CCN(C(=O)C3CCN(C(=O)/C=C/c4ccccc4)CC3)CC2)c1C,-2.16%
2,Cc1ccc(S(=O)(=O)/N=C(/Nc2ccccn2)c2ccc(Cl)cc2)cc1,1.88%
3,CC1CCN(Cc2nc3c(c(=O)n(C)c(=O)n3C)n2CCc2ccccc2)CC1,-0.91%
4,O=S(=O)(c1ccc(-c2ccno2)s1)N1CCCCC1,-1.02%
5,CCN(CC)CCn1c(/N=C/c2cc(Br)ccc2O)nc2ccccc21,-2.54%
6,O=c1c2ccccc2nc2n1C(CSCc1cccc(C(F)(F)F)c1)CS2 (configuration not stated),-4.03%
7,CC1(C)Cc2ccccc2-c2[nH]c(=S)[nH]c(=O)c21,-3.14%
8,Cc1ccc(-c2ccc(/C=C(\C#N)C(N)=S)o2)c([N+](=O)[O-])c1,-0.81%
9,O=C(NCC1(N2CCCCC2)CCCCC1)c1ccc(NS(=O)(=O)c2ccc(F)cc2)cc1,0.16%
10,CCc1nn(-c2cc(Oc3cccc4ccccc34)nc(-c3ccccc3)n2)c(N)c1C#N,79.6% (active)
11,CCOC(=O)C1=C(O)/C(=C/c2ccc(OCC(=O)Nc3ccc(C)cc3)cc2)N=C1C,51.4% (active)
12,O=C(Nc1nnc(-c2ccccc2F)s1)c1ccccc1F,4.27%
13,CN1C(=O)/C(=C/c2ccc(C(=O)NC3CCCC3)cc2)Oc2ccccc21,33.7% (active)
14,CCOC(=O)COn1c(=O)c(-c2ccc(OCC)cc2)[n+]([O-])c2ccccc21,0.06%
15,Cc1ccc(S(=O)(=O)N(CC(=O)N/N=C/c2ccc(F)cc2)c2cccc3cccnc23)cc1,44.4% (active)
16,COc1ccc(-c2cc(=O)oc3cc(OCC(=O)N(C)C4CCS(=O)(=O)C4)ccc23)cc1 (configuration not stated),-1.57%
17,Cn1c(SCC(=O)N/N=C/c2ccc(O)c(O)c2)nc2ccccc21,20.8%
18,Cc1ccc(S(=O)(=O)c2nnn3c2nc(N2CCN(c4ccccn4)CC2)c2ccccc23)cc1,-2.5%
19,Nc1ccc(S(=O)(=O)Nc2nccc(/C=C/c3ccc(Br)s3)n2)cc1,-1.07%
20,Nc1ccc(OCC(O)C[n+]2ccc(CCS(=O)(=O)[O-])cc2)cc1 (configuration not stated),-2.33%
21,COc1ccc(S(=O)(=O)NCCc2cc3ccc(C)c(C)c3[nH]c2=O)cc1,-3.05%
22,O=C(NCc1ccc(Cl)cc1)C(=O)NCC1CCCN1S(=O)(=O)c1cccs1 (configuration not stated),-4.11%

row,Compound,activation
1,CC(C)c1nccn1S(=O)(=O)c1cc([N+](=O)[O-])ccc1Cl,0.9%
2,OCCC1CN(Cc2ccccc2-c2ccco2)CCN1Cc1ccsc1 (configuration not stated),-1.57%
3,Cc1ccc(OCC(=O)Nc2ccc(C(=O)O)cc2NC(=O)COc2ccc(C)c(C)c2)cc1C,-6.86%
4,Nc1nc(COC(=O)CCC(=O)c2ccc(Cl)cc2)nc(Nc2ccccc2)n1,1.72%
5,CCOc1ccccc1C(=O)NC1CC2CCCC(C1)N2Cc1ccccc1 (configuration not stated),2.18%
6,Cc1noc(C)c1CSCC(=O)N(CCC(C)C)c1c(N)n(Cc2ccccc2)c(=O)[nH]c1=O,-4.01%
7,CCC1(CC)Cc2ccccc2-c2nc(CCl)[nH]c(=O)c21,45.2% (active)
8,C=CCn1c(SCc2ccccc2)nc2c1c(=O)[nH]c(=O)n2C,5.46%
9,CCCCN(CC)C(=S)Nc1ccc2nc3n(c(=O)c2c1)CCCCC3,1.45%
10,Cc1csc(NC(=O)C2CCCN2C(=O)OCC(C)C)n1 (configuration not stated),-2.24%
11,COc1ccc(C(=O)N2CCN(c3ncccn3)CC2)cc1S(=O)(=O)N1CCOCC1,1.37%
12,COc1cc(NC(=O)CSc2nnc3ccc(-c4ccncc4)nn23)cc(OC)c1,4.51%
13,CCOC(=O)c1c(NC(=O)c2ccc(S(=O)(=O)N(C)CC3CCCO3)cc2)sc2c1CC(C)(C)NC2(C)C (configuration not stated),-6.05%
14,COc1ccc(NC(=O)/C(C#N)=C\c2cc(OC)c(OCc3ccc(C(=O)O)cc3)cc2Br)cc1,-2.72%
15,CN(C)CCCN(C(=O)c1ccc(S(=O)(=O)N2CCCc3ccccc32)cc1)c1nc2ccc(F)cc2s1,20.8%
16,COc1ccccc1CNC(=O)c1ccc(Cl)c(S(=O)(=O)N2CCCC2)c1,-2.56%
17,Cc1cc(NC(=O)CSc2nc3ccccc3n2CC(C)C)no1,-4.54%
18,COc1ccccc1N=Cc1c(O)c2ccccc2oc1=O,120% (active)
19,Cc1c(Br)c([N+](=O)[O-])nn1C(C)C(=O)Nc1nccs1 (configuration not stated),-1.86%
20,COc1ccccc1C(=O)NCCC(=O)NCC(c1ccco1)N1CCCCC1 (configuration not stated),-0.9%
21,CC1CCCCC12NC(=O)N(CC(=O)N1CCN(c3ccccc3)CC1)C2=O (configuration not stated),-1.08%
22,CN(C)c1ccc(NC(=O)c2ccncc2)c2ccccc12,-0.55%

row,Compound,activation
1,CN1CCN(CCCNC(=O)c2ccc(/C=C3\Oc4ccccc4N(Cc4ccc(Cl)cc4)C3=O)cc2)CC1,13.7%
2,Cc1ccc(OCC(=O)Nc2ccc3oc(=O)ccc3c2)cc1C,-0.41%
3,N#Cc1c(N)nc2c3c(sc(=N)c2c1N)NC(=O)CC3c1ccccc1Cl (configuration not stated),31.5% (active)
4,CCCc1nc2c(c(=O)c3ccccc3n2C)c(=O)n1C1CCCCCC1,32.4% (active)
5,O=S(=O)(/N=C(/Nc1ccccn1)c1ccccc1)c1ccc(Cl)cc1,0.4%
6,N#CCC(=O)N/N=C/c1cn(Cc2ccc3ccccc3c2)c2ccccc12,77.3% (active)
7,CCCCCC(=O)NC(=S)NNC(=O)c1ccc([N+](=O)[O-])cc1,1.01%
8,CN(CC(=O)Nc1cccc(F)c1)C(=O)C1CSC2(C)CCC(=O)N12 (configuration not stated),2.87%
9,CN(C)CCCN(C(=O)c1ccc(S(=O)(=O)N2CCCCCC2)cc1)c1nc2ccc(Br)cc2s1,46.6% (active)
10,CC(=O)N1CCC(N(C(=O)Nc2ccc(Cl)cc2)C(C)C)CC1,2%
11,Cc1ccnc2nc(C(=O)Nc3nnc(-c4ccccc4)o3)nn12,2.49%
12,N#Cc1ccccc1NC(=O)COc1c(Br)cc(Br)c2cccnc12,116% (active)
13,O=C(O)CCC(=O)NCc1ccc(C(=O)O)cc1,-0.32%
14,COc1ccc(C(=O)COC(=O)CNC(=O)c2cccs2)cc1Br,0.35%
15,CC(=O)NC(CC(=O)Nc1cccc(S(=O)(=O)N2CCCC2)c1)c1ccccc1 (configuration not stated),-4.34%
16,CCc1nc(C)cn1S(=O)(=O)c1cc([N+](=O)[O-])ccc1Cl,45.1% (active)
17,CCCc1ccc(OCc2ccc(C(=O)N/N=C/c3cccc([N+](=O)[O-])c3)o2)c(OC)c1,35.5% (active)
18,COc1ccc(NC(=O)c2nc(-n3nc(C)cc3C)ccc2Cl)cc1Cl,-2.77%
19,O=C(/C=C/c1ccccc1)c1ccccc1O,78.8% (active)
20,Cc1ccc(CN2CCN(/N=C/c3cccnc3)CC2)c(C)c1,1.33%
21,CN(C)C(=O)CCc1ccc2c3c([nH]c2c1)[C@]1(CCc2ccccc2)[C@@H](C(=O)N2CCCCC2)C[C@H](CC(=O)NCCC2=CCCCC2)C(=O)N1CC3,37.8% (active)
22,Clc1ccc(CSc2nnc([C@@H]3CCCN3)o2)cc1,0.7%

row,Compound,activation
1,O=C(COC(=O)/C=C/c1cn(-c2ccccc2)nc1-c1cccnc1)Nc1ccc(Cl)cc1Cl,43.9% (active)
2,Cc1ccc(Nc2nc(N)nc(CN3CCN(Cc4ccccc4)CC3)n2)cc1Cl,3.65%
3,O=C(/C=C/c1ccc(N2CCOCC2)cc1)c1ccccc1,2.92%
4,Cc1ccc(NC(=O)COc2ccc(/C=C3/NC(=O)NC3=O)cc2)cc1,-3.85%
5,CCOC(=O)C(C)n1cnc2c(nnn2-c2cccc(OC)c2)c1=O (configuration not stated),-2.11%
6,CC(=O)N1CC(C)c2scc(C)[n+]2-c2ccccc21 (configuration not stated),-0.83%
7,COc1ccc(OC)c(S(=O)(=O)N2CCCC(C(=O)N3CCC(C(N)=O)CC3)C2)c1 (configuration not stated),0.16%
8,COCCCNC(=O)[C@H]1N2C(=O)c3ccccc3C2SC1(C)C (some centres not stated),5.98%
9,O=c1c(Cl)c(NCc2ccc(F)cc2Cl)cnn1C12CC3CC(CC(C3)C1)C2,-1.62%
10,COc1ccccc1N=C(C)C1=C(O)COC1=O,0.65%
11,CCOC(=O)c1c(NC(=O)CCl)sc(C(=O)N(CC)CC)c1C,11.5%
12,Cc1ccc(OCC(=O)Nc2ccc(NC(=O)c3cccs3)cc2)c(C)c1,10.1%
13,Cc1ccc(-c2nnc(-c3ccc(NC(=O)c4cccs4)cc3)o2)cc1,198% (active)
14,CC1(C)Cc2ccccc2-c2nc(CN3CCOCC3)[nH]c(=O)c21,2.37%
15,O=C(Nc1ccc(S(=O)(=O)N2CCc3ccccc3C2)cc1)c1ccccc1,-1.11%
16,CCOC1CCCCC1NS(=O)(=O)c1ccc(Cl)cc1 (configuration not stated),-1.12%
17,C=CC[C@@H](CC(=O)N[C@@H](CO)Cc1ccccc1)C(=O)N[C@H](COC(=O)[C@H](CC=C)CC(=O)OC(C)(C)C)Cc1ccccc1,32.4% (active)
18,CCOc1ccc(NS(=O)(=O)c2ccc(C(=O)NCC(c3ccccc3OC)N3CCCC3)cc2)cc1 (configuration not stated),-3.45%
19,COC(=O)c1sccc1NC(=O)COc1ccc(Cl)cc1,-0.33%
20,O=C(NC1CC1)c1ccc(-c2ccccc2)cc1,0.87%
21,CC(=O)c1ccc(Oc2cc(C)nc(-n3nc(C)cc3C)n2)cc1,16.4%
